Data set [1] relates to Toxoplasma gondii. The data set is described as follows: Antimicrobial activity against Toxoplasma gondii RH infected in HFF assessed as inhibition of parasite replication at 10 to 25 uM after 28 hrs by immunofluorescence assay. Format: functional, organism-based. The essentials: (§1)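 Human fibroblast (HFF) cultures infected with intracellular T. gondii were exposed to compound in DMSO, with DMSO-only controls. They were fixed 28 h after infection for immunofluorescence. Parasite subpellicular microtubules were stained green, with host microtubules or parasite surface antigen P30/SAG1 in red and DNA in blue. Matched phase-contrast images were taken, and parasites per vacuole were scored.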

For data set [2], the system named is Toxoplasma gondii RH. The data set is described as follows: Inhibition of tubulin in Toxoplasma gondii RH infected in HFF assessed as microtubules disruption at 10 to 25 uM after 28 hrs by immunofluorescence assay. The essentials:
as §1

Data set [3] deals with Toxoplasma gondii. The data set is described as follows: Antimicrobial activity against Toxoplasma gondii RH infected in HFF assessed as inhibition of parasite growth at 10 to 25 uM after 28 hrs by immunofluorescence assay. Format: functional, organism-based. The essentials: as §1
Data set [4] relates to Toxoplasma gondii. Briefly: Antimicrobial activity against Toxoplasma gondii infected in HFF after 8 days by plaque assay. Format: functional, organism-based. As to conditions: 192 h.
For data set [5], the system named is HFF. Briefly: Cytotoxicity against HFF assessed as cell vacuolation at 30 uM after 17 hrs by MTS assay. As to conditions: human. Format: cell-based.
The test system of data set [6] is HFF. Briefly: Cytotoxicity against HFF assessed as assessed as reduction of cell viability at 30 uM after 17 hrs by MTS assay. Format: cell-based. As to conditions: human.
Data set [7] concerns HFF. Briefly: Cytotoxicity against HFF assessed as reduction of cell viability at 0.5 uM after 17 hrs by MTS assay. Format: cell-based. The following applies: human. The essentials:
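Host HFF cells were treated for 17 h with compound at 0.5 µM or 30 µM. Viable cells were quantified by tetrazolium dye (MTS, CellTiter reagent) assay.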
(In general: Tetrazolium assays rely on reduction of a dye to a coloured formazan, in cell work by metabolically active cells.)

In data set [8] the test system is Toxoplasma gondii RH. Briefly: Inhibition of tubulin in Toxoplasma gondii RH infected in HFF assessed as microtubules disruption at 0.5 uM after 28 hrs by immunofluorescence assay. The gist of the method:
(§2)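 Human foreskin fibroblast (HFF) cultures infected with intracellular Toxoplasma were treated for 28 h with 0.5 µM compound in DMSO, with DMSO vehicle as control. Read-out was immunofluorescence: host cell microtubules in red, parasite subpellicular microtubules/tubulin in green, and host and parasite DNA in blue. Microtubules were scored as filamentous linear arrays or as diffuse staining, with matched phase-contrast images.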

The target in a further data set is Tubulin (Homo sapiens) (UniProt P68371+Q9H4B7+P0DPH7+P68366+Q13509+Q71U36+P04350+Q3ZCM7+P07437+P68363+Q9BQE3+Q6PEY2+Q13885+Q9BVA1+Q9BUF5). The data set is described as follows: Inhibition of tubulin in HFF assessed as microtubules disruption at 0.5 uM after 28 hrs by immunofluorescence assay. The essentials:
as §2

Data set [9] relates to Toxoplasma gondii. Briefly: Antimicrobial activity against Toxoplasma gondii RH infected in HFF assessed as inhibition of parasite replication at 0.5 uM after 28 hrs by immunofluorescence assay. Format: functional, organism-based.

For 20 molecules, inhibition, IC50 and Activity results are on record in ChEMBL document CHEMBL1221305, “Synthesis and evaluation of oryzalin analogs against Toxoplasma gondii” (Bioorg Med Chem Lett, 2010).

The source made the active and inactive calls. No cut-off for these calls is given here.

In the case of `NS(=O)(=O)c1cc([N+](=O)[O-])c(N(Cc2ccccc2)Cc2ccccc2)c([N+](=O)[O-])c1`, the inhibition entry in the data set with Toxoplasma gondii [1] and with Toxoplasma gondii [3] was “Active” in each case. The inhibition result in the data set with Toxoplasma gondii RH [2] was “inactive”.
In general, IC50 refers to the midpoint of a concentration-inhibition curve. In the data set with Toxoplasma gondii [4], `CCCN(CCC)c1c([N+](=O)[O-])cc(S(N)(=O)=O)cc1[N+](=O)[O-]` [ORYZALIN] registered an IC50 of 250 nM.
Consider `Cc1ccc(CN(Cc2ccc(C)cc2)c2c([N+](=O)[O-])cc(S(N)(=O)=O)cc2[N+](=O)[O-])cc1`, for which the inhibition result in the data set with Toxoplasma gondii [1] and with Toxoplasma gondii [3] was “Active” each time. For the same molecule, the inhibition entry in the data set on Toxoplasma gondii RH [2] was “inactive”. Besides, the Activity entry in the data set with HFF [5] is “Toxic”.
In the data set on Toxoplasma gondii [4], `NS(=O)(=O)c1cc([N+](=O)[O-])c(N(Cc2ccccc2)CC2CC2)c([N+](=O)[O-])c1` had an IC50 of 2100 nM.
Same read-out and setting: the result for `CCCN(CCC)c1c([N+](=O)[O-])cc(S(=O)(=O)Nc2ccccc2)cc1[N+](=O)[O-]` reads 6700 nM; that for `CCCN(CCC)c1c([N+](=O)[O-])cc([N+](=O)[O-])cc1C(F)(F)F`, 7800 nM; that for `CCCN(CCC)c1c(C#N)cc(S(N)(=O)=O)cc1C#N`, 4800 nM.
Take `NS(=O)(=O)c1cc([N+](=O)[O-])c(N(CCc2ccccc2)CCc2ccccc2)c([N+](=O)[O-])c1`: the inhibition result with Toxoplasma gondii [1] and with Toxoplasma gondii [3] was “Active” throughout. Besides, the inhibition entry in the data set on Toxoplasma gondii RH [2] is “inactive”. Further, the Activity result with HFF [5] and in the data set with HFF [6] was “Toxic” in each case.
The molecule `CCCCN(CCCC)c1c([N+](=O)[O-])cc(C(F)(F)F)c(N)c1[N+](=O)[O-]` displayed an IC50 in the data set on Toxoplasma gondii [4] of 510 nM.
`NS(=O)(=O)c1cc([N+](=O)[O-])c(N(CCCCl)Cc2ccccc2)c([N+](=O)[O-])c1`: in the data set on Toxoplasma gondii [4], the IC50 was 2600 nM.
On the same count and under the same terms, the result for `CCCN(CCC)c1c([N+](=O)[O-])cc(S(=O)(=O)NCCO)cc1[N+](=O)[O-]` reads 26000 nM; that for `CCCN(CCC)c1c([N+](=O)[O-])cc(S(=O)(=O)Nc2ccc(O)cc2)cc1[N+](=O)[O-]`, 2600 nM; that for `CCCN(CCC)c1c([N+](=O)[O-])cc(S(=O)(=O)N(C)C)cc1[N+](=O)[O-]`, 3400 nM.
Still for that read-out and setting: the result for `CC(C)CN(CC(C)C)c1c([N+](=O)[O-])cc(S(N)(=O)=O)cc1[N+](=O)[O-]` reads 350 nM; that for `CCN(CC)c1c([N+](=O)[O-])cc(C(F)(F)F)c(N)c1[N+](=O)[O-]` [DINITRAMINE], 70 nM; that for `CCCN(CCC)c1c([N+](=O)[O-])cc(C(F)(F)F)cc1[N+](=O)[O-]` [TRIFLURALIN], 650 nM.
On to `CCCCN(CCCC)c1c([N+](=O)[O-])cc(S(N)(=O)=O)cc1[N+](=O)[O-]`, for which inhibition in the data set on Toxoplasma gondii [4] was half-maximal at 1100 nM (IC50).
`NS(=O)(=O)c1cc([N+](=O)[O-])c(N(CC2CCCCC2)CC2CCCCC2)c([N+](=O)[O-])c1`: the inhibition result with Toxoplasma gondii [1] and in the data set on Toxoplasma gondii [3] was “Active” in each case. The inhibition result with Toxoplasma gondii RH [2] was “inactive”.
Molecule `NS(=O)(=O)c1cc([N+](=O)[O-])c(N(CCCl)Cc2ccccc2)c([N+](=O)[O-])c1` registered an IC50 with Toxoplasma gondii [4] of 850 nM.
Consider `CCCN(CCC)c1c([N+](=O)[O-])cc(C(F)(F)F)c(N)c1[N+](=O)[O-]`, for which the Activity result with HFF [7] and at Tubulin (Homo sapiens) was “Non-toxic” throughout. Also, the midpoint of inhibition with Toxoplasma gondii [4], the IC50, lay at 36 nM. Besides, the inhibition result with Toxoplasma gondii RH [8] and with Toxoplasma gondii [9] was “Active” in each case.
